Measurements published in ChEMBL document CHEMBL1148376, “Synthesis, monoamine transporter binding properties, and behavioral pharmacology of a series of 3beta-(substituted phenyl)-2beta-(3'-substituted isoxazol-5-yl)tropanes” (J Med Chem, 2004).
Where “and” joins values, the source holds several entries; their conditions need not be identical. Equal values may be shown once. Calls of active or inactive are those of the source. No cut-off for these calls is given here.

Assays:
Mus musculus [1] = assay: Percent change in locomotor activity in mice at 1 mg/kg i.p. in 1 h.; assay type: functional; details: route intraperitoneal
[2] = molecular target: T1, Norepinephrine transporter (Rattus norvegicus, UniProt Q9WTR4); assay: Inhibition of norepinephrine transporter (NET) determined using [3H]nisoxetine radioligand.
In short: (§1)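 Competition binding at the NET with 0.5 nM [3H]nisoxetine (final concentration). Other procedures follow earlier published methods.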

Mus musculus [3] = organism: Mus musculus; assay: Effective dose for locomotor activity in mice in the peak hour.; assay type: functional
Mus musculus [4] = assay: Percent change in locomotor activity in mice at 1 mg/kg i.p. in 2 h.; assay type: functional; details: route intraperitoneal
In short: (§2)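 Mice habituated 1/2 h to photocell activity chambers, then injected ip with compound homogenized in 0.5% methyl cellulose (10 mL/kg); vehicle controls; N = 5 or 6 per dose. Photobeam interruptions recorded in 10-min bins for 4 h, grouped into 1-h bins; one-way ANOVA with Newman-Keuls post hoc test (p < 0.05).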

Mus musculus [5] = assay: Percent change from vehicle in locomotor activity in mice at 0.1 mg/kg (ip) in 2 h; assay type: functional
Mus musculus [6] = assay: Percent change locomotor activity in mice at 1 mg/kg i.p. in 3 h.; assay type: functional; details: route intraperitoneal; in short: as §2
Rattus norvegicus [7] = assay: Drug discrimination effect of compound in rats, expressed as percent of rats choosing the cocaine lever at dose 0.17 mg/kg (ip); assay type: functional
[8] = molecular target: Sodium-dependent dopamine transporter (Rattus norvegicus, UniProt P23977); assay: Inhibitory concentration required to inhibit dopamine transporter DAT was determined by using [3H]WIN-35428 radioligand
In short: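 Competition binding at the DAT with 0.5 nM [3H]WIN35,428 (final concentration). Other procedures follow earlier published methods.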

Mus musculus [9] = assay: Percent change from vehicle in locomotor activity in mice at 0.3 mg/kg (ip) in 2 h; assay type: functional
Mus musculus [10] = assay: Percent change from vehicle in locomotor activity in mice at 0.1 mg/kg (ip) in 1 h; assay type: functional
Mus musculus [11] = assay: Percent change from vehicle in locomotor activity in mice at 0.3 mg/kg (ip) in 1 h; assay type: functional
Rattus norvegicus [12] = assay: Effective dose for drug discrimination effect in rat (ip); assay type: functional
In short: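 Cocaine-trained rat drug discrimination, FR10, 10-min sessions. Compound in 0.5% methyl cellulose given ip 15 min before session, usually to 7-8 rats per dose. Doses were raised from ≤20% to ≥80% cocaine-lever choice, capped at 30 mg/kg, >50% loss of pressing, or side effects.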

[13] = molecular target: T1, Norepinephrine transporter; assay: Binding affinity towards norepinephrine transporter was determined using [3H]nisoxetine radioligand.; in short: as §1
[14] = molecular target: T2, Sodium-dependent serotonin transporter (Rattus norvegicus, UniProt P31652); assay: Inhibitory concentration required to inhibit serotonin transporter 5-HTT was determined by using [3H]paroxetine radioligand
In short: (§3)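 Competition binding at the 5-HTT with 0.2 nM [3H]paroxetine (final concentration). Other procedures follow earlier published methods.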

Mus musculus [15] = assay: Percent change in locomotor activity in mice at 1 mg/kg i.p. in 4 h.; assay type: functional; details: route intraperitoneal; in short: as §2
Mus musculus [16] = assay: Percent change from vehicle in locomotor activity in mice at 0.3 mg/kg (ip) in 4 h; assay type: functional
Mus musculus [17] = assay: Percent change from vehicle in locomotor activity in mice at 0.3 mg/kg (ip) in 3 h; assay type: functional
[18] = molecular target: T2, Sodium-dependent serotonin transporter; assay: Binding affinity towards serotonin transporter 5-HTT was determined using [3H]paroxetine radioligand.; in short: as §3
Mus musculus [19] = assay: Percent change from vehicle in locomotor activity in mice at 0.1 mg/kg (ip) in 4 h; assay type: functional
Mus musculus [20] = assay: Percent change from vehicle in locomotor activity in mice at 0.1 mg/kg (ip) in 3 h; assay type: functional
Rattus norvegicus [21] = assay: Drug discrimination effect of compound in rats, expressed as percent of rats choosing the cocaine lever at dose 0.3 mg/kg (ip); assay type: functional
Mus musculus [22] = organism: Mus musculus; assay: Hour 1 ratio to cocaine was determined for locomotor activity in mice; assay type: functional
Rattus norvegicus [23] = assay: Drug discrimination effect of compound in rats, expressed as percent of rats choosing the cocaine lever at dose 0.1 mg/kg (ip); assay type: functional
Rattus norvegicus [24] = assay: Drug discrimination effect of compound in rats, expressed as percent of rats choosing the cocaine lever at dose 0.56 mg/kg (ip); assay type: functional
Rattus norvegicus [25] = assay: Drug discrimination effect of compound in rats, expressed as percent of rats choosing the cocaine lever at dose 1 mg/kg (ip); assay type: functional
Mus musculus [26] = assay: Percent change from vehicle in locomotor activity in mice at 30 mg/kg (ip) in 4 h; assay type: functional
Mus musculus [27] = assay: Percent change from vehicle in locomotor activity in mice at 10 mg/kg (ip) in 1 h; assay type: functional
Mus musculus [28] = assay: Percent change from vehicle in locomotor activity in mice at 10 mg/kg (ip) in 3 h; assay type: functional
Mus musculus [29] = assay: Percent change from vehicle in locomotor activity in mice at 30 mg/kg (ip) in 1 h; assay type: functional
Mus musculus [30] = assay: Percent change in locomotor activity in mice at 3 mg/kg i.p. in 2 h.; assay type: functional; details: route intraperitoneal; in short: as §2
Mus musculus [31] = assay: Percent change from vehicle in locomotor activity in mice at 10 mg/kg (ip) in 2 h; assay type: functional
Mus musculus [32] = assay: Percent change in locomotor activity in mice at 3 mg/kg i.p. in 3 h.; assay type: functional; details: route intraperitoneal; in short: as §2
Mus musculus [33] = assay: Percent change from vehicle in locomotor activity in mice at 10 mg/kg (ip) in 4 h; assay type: functional
Mus musculus [34] = assay: Percent change in locomotor activity in mice at 3 mg/kg i.p. in 1 h.; assay type: functional; details: route intraperitoneal; in short: as §2
Rattus norvegicus [35] = assay: Drug discrimination effect of compound in rats, expressed as percent of rats choosing the cocaine lever at dose 10 mg/kg (ip); assay type: functional
Rattus norvegicus [36] = assay: Drug discrimination effect of compound in rats, expressed as percent of rats choosing the cocaine lever at dose 30 mg/kg (ip); assay type: functional
Mus musculus [37] = assay: Percent change from vehicle in locomotor activity in mice at 30 mg/kg (ip) in 2 h; assay type: functional
Mus musculus [38] = assay: Percent change in locomotor activity in mice at 3 mg/kg i.p. in 4 h.; assay type: functional; details: route intraperitoneal; in short: as §2
Mus musculus [39] = assay: Percent change from vehicle in locomotor activity in mice at 30 mg/kg (ip) in 3 h; assay type: functional
Mus musculus [40] = organism: Mus musculus; assay: Effective dose was evaluated for locomotor activity in mice in the peak hour; No stimulation; assay type: functional, organism-based
Rattus norvegicus [41] = assay: Drug discrimination effect of compound in rats, expressed as percent of rats choosing the cocaine lever at dose 3 mg/kg (ip); assay type: functional

T2 sequence (P31652 whole entry): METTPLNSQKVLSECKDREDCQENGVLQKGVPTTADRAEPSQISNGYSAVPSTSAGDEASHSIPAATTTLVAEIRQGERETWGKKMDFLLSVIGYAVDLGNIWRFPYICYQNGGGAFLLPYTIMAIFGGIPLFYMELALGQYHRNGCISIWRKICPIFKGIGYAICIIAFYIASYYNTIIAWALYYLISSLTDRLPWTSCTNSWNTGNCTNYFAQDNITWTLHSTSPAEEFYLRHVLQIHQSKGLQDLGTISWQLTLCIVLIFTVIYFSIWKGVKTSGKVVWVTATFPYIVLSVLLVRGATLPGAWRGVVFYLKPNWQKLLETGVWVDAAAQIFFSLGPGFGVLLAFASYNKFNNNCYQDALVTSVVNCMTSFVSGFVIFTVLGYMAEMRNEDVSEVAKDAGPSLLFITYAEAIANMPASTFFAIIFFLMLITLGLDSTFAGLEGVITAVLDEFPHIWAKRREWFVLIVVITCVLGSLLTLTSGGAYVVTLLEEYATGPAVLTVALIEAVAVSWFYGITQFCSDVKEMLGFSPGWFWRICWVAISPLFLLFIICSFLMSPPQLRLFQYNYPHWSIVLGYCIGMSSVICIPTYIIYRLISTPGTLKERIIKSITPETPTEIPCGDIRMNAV
Sequence of Sodium-dependent dopamine transporter (P23977 whole entry): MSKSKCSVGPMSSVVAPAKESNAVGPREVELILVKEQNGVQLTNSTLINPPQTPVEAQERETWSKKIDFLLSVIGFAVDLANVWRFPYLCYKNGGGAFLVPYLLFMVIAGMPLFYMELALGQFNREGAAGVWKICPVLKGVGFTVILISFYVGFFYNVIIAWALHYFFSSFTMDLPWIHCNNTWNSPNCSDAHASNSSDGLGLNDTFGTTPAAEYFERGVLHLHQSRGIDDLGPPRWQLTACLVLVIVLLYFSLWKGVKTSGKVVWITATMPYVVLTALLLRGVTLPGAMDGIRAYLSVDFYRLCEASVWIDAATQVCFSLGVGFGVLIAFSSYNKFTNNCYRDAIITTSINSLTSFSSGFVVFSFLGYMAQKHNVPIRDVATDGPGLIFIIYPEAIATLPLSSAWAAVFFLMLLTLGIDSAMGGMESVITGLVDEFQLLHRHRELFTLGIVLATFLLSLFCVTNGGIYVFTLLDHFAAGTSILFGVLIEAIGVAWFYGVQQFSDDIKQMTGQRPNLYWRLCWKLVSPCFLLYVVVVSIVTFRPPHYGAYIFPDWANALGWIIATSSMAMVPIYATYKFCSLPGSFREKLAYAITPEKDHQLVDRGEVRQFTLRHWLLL
T1 sequence (Q9WTR4 whole entry): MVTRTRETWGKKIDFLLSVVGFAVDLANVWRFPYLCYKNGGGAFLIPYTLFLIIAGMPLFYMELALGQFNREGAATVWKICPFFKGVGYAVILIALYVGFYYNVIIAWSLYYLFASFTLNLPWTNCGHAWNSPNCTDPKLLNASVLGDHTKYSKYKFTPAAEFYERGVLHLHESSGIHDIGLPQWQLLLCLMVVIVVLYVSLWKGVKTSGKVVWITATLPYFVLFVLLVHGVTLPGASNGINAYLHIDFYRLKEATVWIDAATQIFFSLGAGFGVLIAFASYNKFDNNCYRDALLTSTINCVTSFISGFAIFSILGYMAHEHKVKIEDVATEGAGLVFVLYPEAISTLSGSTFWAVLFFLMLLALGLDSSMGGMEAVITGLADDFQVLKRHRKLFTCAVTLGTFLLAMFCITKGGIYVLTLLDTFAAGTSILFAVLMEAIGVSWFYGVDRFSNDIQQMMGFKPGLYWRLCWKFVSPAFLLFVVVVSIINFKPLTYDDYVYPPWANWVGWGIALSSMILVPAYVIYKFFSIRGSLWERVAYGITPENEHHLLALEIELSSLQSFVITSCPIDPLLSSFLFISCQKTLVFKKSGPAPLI

Compound | Change (Mus musculus [1]) | IC50 [2] | ED50 (Mus musculus [3]) | Change (Mus musculus [4]) | Change (Mus musculus [5]) | Change (Mus musculus [6]) | IC50 [8] | Change (Mus musculus [9]) | Change (Mus musculus [10]) | Change (Mus musculus [11]) | ED50 (Rattus norvegicus [12]) | Ki [13] | IC50 [14] | Change (Mus musculus [15]) | Change (Mus musculus [16]) | Change (Mus musculus [17]) | Ki [18] | Change (Mus musculus [19]) | Change (Mus musculus [20]) | Drug discrimination effect (Rattus norvegicus [21]) | also measured
Cc1cc(C2C(c3ccc(Cl)cc3)CC3CCC2N3C)on1 (centres undefined) | 543% | 181 nM | 0.2 mg/kg | 434% | 92% | 926% | 0.59 nM | 526% | 48% | 354% | 0.21 mg/kg | 109 nM | 572 nM | 981% | 392% | 735% | 52 nM | -23% | 38% | 88% | Drug discrimination effect (Rattus norvegicus [7]): 25%; Ratio (Mus musculus [22]): 1.2; Drug discrimination effect (Rattus norvegicus [23]): 0%
CCc1cc(C2C(c3ccc(Cl)cc3)CC3CCC2N3C)on1 (centres undefined) | 954% | 120 nM | 0.4 mg/kg | 1900% | 224% | 1708% | 0.5 nM | 505% | 82% | 284% | 0.48 mg/kg | 72 nM | 3090 nM | 778% | 208% | 224% | 281 nM | 103% | 184% | 0% | Drug discrimination effect (Rattus norvegicus [24]): 75%; Drug discrimination effect (Rattus norvegicus [25]): 71%; Ratio (Mus musculus [22]): 2.1
Cc1ccc(C2CC3CCC(C2c2cc(-c4ccc(Cl)cc4)no2)N3C)cc1 (centres undefined) | 5% | 6980 nM |  |  |  | 33% | 8.74 nM | -20% |  | -35% |  | 3990 nM | > 100000 nM |  | 45% | -58% |  |  |  |  | Change (Mus musculus [26]): 52%; Change (Mus musculus [27]): -1%; Change (Mus musculus [28]): -45%; Change (Mus musculus [29]): -26%; Change (Mus musculus [30]): 39%; Change (Mus musculus [31]): -3%; Change (Mus musculus [32]): 7%; Change (Mus musculus [33]): -20%; Change (Mus musculus [34]): 30%; Drug discrimination effect (Rattus norvegicus [35]): 0%; Drug discrimination effect (Rattus norvegicus [36]): 0%; Change (Mus musculus [37]): 38%; Change (Mus musculus [15]; 1 mg/kg): 24% and 27%; Change (Mus musculus [38]): -1%; Change (Mus musculus [39]): 79%; Drug discrimination effect (Rattus norvegicus [25]): 0%; ED50 (Mus musculus [40]): inactive; Drug discrimination effect (Rattus norvegicus [41]): 13%
